High-throughput results deposited in PubChem BioAssay by Broad Institute.
Most compounds without a hit are left out; they make up all but 2.1% or so of the library.
SR-BI DiI-HDL act – activators of SR-BI mediated HDL lipid uptake | activation, % at 12.5 µM | CHO ldlA[mSR-BI] cells, DiI-HDL uptake fluorescence, 3 h; 100 = double the neutral-control signal | actives 0.096% (n = 320,000);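 active means mean replicate activation of at least 60% and every replicate at or above 60%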;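 further: 0% = median plate neutral-control signal and 100% = twice that signal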
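system = CHO ldlA[mSR-BI] cells, LDL receptor-null, SR-BI overexpressing | medium = Ham's F12 with 0.5% BSA, HEPES 25 mM, pH 7.4 | probe or stimulus = DiI-HDL 10 µg/mL | compound dosing = single-point compound dose | incubation = compound exposure 3 h, 37 °C | technique = DiI fluorescence, bottom read | read-out = cell-associated DiI fluorescence as measure of HDL uptake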
CAL PDZ FP-1 – inhibitors of human CAL PDZ peptide binding. purified CAL PDZ, TMR-peptide fluorescence polarization, 1 h. inhibition, % at 20 µM. actives 0.02% (n = 330,000);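 active means highest replicate inhibition of at least 40%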;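 further: plate controls were DMSO neutral control wells for no effect and unlabeled competitor peptide control wells for full effect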
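Material: tagged CAL PDZ protein CerCALP, purified; buffer or medium: sodium phosphate/NaCl buffer pH 7.4 with TCEP, IgG, Thesit; also added: fluorescent TMR peptide probe; schedule: 1 h incubation at room temperature before polarization reading; technique: fluorescence polarization from S- and P-plane intensities, G-factor corrected; control set: unlabelled peptide and DMSO controls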
miR-122 sensor – miR-122 inhibition in Huh7 cells. actives 0.3% (n = 340,000). activation (reporter increase), % at 12.5 µM. Huh7 miR-122 Renilla luciferase sensor, 48 h; neutral wells = 0, positive control = 100;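 active means mean replicate activation score at least 90 and every replicate individually at or above 90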;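 further: higher luciferase means less miR-122 activity so hits act as miR-122 inhibitors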
ARNT TACC3 PPI – ARNT/TACC3 interaction disruption. Q9Y6A5. inhibition, % at 9.99 µM. AlphaScreen His-ARNT PAS-B/GST-TACC3 binding, luminescence; TACC3 fragment carries E629A point mutation. actives 0.66% (n = 390,000). AID 623870;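 active means mean inhibition of replicates at least 50% and at least half of replicates each reaching 50%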;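 further: 0% = complete ARNT plus TACC3 wells and 100% = ARNT alone without TACC3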
SR-BI DiI inh – mouse SR-BI HDL lipid transfer inhibition. Q61009. ldlA[mSR-BI] CHO cells, DiI-HDL uptake fluorescence, 3 h. inhibition, % at 12.5 µM. actives 0.96% (n = 320,000). AID 488896;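 active means mean replicate inhibition of at least 70% and a set share of replicates each scoring 70 or more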;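 further: 0% = median of neutral control wells and 100% = median of positive control wells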
Target sequence (Q61009 whole entry, looked up): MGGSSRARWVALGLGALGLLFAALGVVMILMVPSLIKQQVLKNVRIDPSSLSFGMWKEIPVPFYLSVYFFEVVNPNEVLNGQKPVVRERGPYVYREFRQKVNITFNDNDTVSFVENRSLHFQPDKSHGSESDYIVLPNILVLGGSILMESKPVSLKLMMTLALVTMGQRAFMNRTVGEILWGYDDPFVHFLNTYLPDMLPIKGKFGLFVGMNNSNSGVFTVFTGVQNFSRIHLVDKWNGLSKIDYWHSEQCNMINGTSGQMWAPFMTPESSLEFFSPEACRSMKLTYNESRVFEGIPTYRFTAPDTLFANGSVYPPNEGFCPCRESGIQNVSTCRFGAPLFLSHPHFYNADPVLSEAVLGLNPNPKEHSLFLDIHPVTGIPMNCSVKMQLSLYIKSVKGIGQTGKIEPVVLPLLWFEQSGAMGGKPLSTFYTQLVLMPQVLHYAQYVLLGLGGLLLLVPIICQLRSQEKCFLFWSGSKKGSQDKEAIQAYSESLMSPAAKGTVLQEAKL
CAL PDZ FP-2 – inhibitors of human CAL PDZ peptide binding. inhibition, % at 24.9 µM. actives 0.92% (n = 300,000). AID 602252. Q9HD26. purified CAL PDZ, TMR-peptide fluorescence polarization, 1 h;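 active means mean inhibition of at least 30% with at least half of replicates also reaching 30%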;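 further: 0% = DMSO neutral control and 100% = excess unlabeled competitor peptide PRC23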
An asterisk follows results filed as active; nt = not tested or not shown; + = active, no number; [ ] = remark or other dose.

SMILES	SR-BI DiI-HDL act	CAL PDZ FP-1	miR-122 sensor	ARNT TACC3 PPI	SR-BI DiI inh	CAL PDZ FP-2
CCOc1ccc(NC(=O)CN(C)C(=O)c2ccc(N3CCCCCC3)c([N+](=O)[O-])c2)cc1OCC	-86	-1	2	4	86*	nt
CCN(C[C@H]1[C@H](c2ccccc2)[C@@H](CO)N1C(C)=O)C(=O)NC(C)C	nt	nt	-6[16.7 µM]	-5	nt	nt
CC(=O)N(C)C[C@@H]1Oc2cc(C#Cc3ccc(F)cc3)ccc2S(=O)(=O)N([C@@H](C)CO)C[C@H]1C	nt	nt	26[16.7 µM]	-1	nt	nt
CCOC(=O)c1c(/N=C/C2C(=O)CC(C)(C)CC2=O)sc2c1CCCC2	-19	-1	1	-3	19	79*
COc1ccc([N+](=O)[O-])cc1/C=N/NC(=O)CNC(=O)C(c1ccccc1)c1ccccc1	15	-2	-8	-10	-15	-2
COc1cc(C(=O)Nc2ccc(S(=O)(=O)Nc3nccc(C)n3)cc2)cc(OC)c1OC	2	0	-4	-2	-2	-4
O=C(NC[C@H]1[C@H](c2ccccc2)[C@H](CO)N1C(=O)Cc1ccncc1)C1CCC1	nt	nt	17[16.7 µM]	-1	nt	nt
COc1cc(C(=O)Nc2cccc(S(=O)(=O)N3CCCC3)c2)c([N+](=O)[O-])cc1OC	-74	-3	4	6	74*	-5
CC(=O)C1=C(c2ccccc2)N(C(C)=O)n2c(C)nnc2S1	12	-1	1	35*	-12	-1
N#Cc1cc2c(nc1SCC(=O)Nc1sc3c(c1C#N)CCC3)CCCC2	-58	0	-1	-2	58	-1
O=C(CCN1N=C(c2ccccc2)CCC1=O)NCCCN1CCOCC1	10	-1	-6	2	-10	64*
COCC(=O)Nc1ccc2c(c1)C(=O)N(C)[C@@H]1CC[C@@H](CC(=O)N3CCc4ccccc4C3)O[C@@H]1CO2	nt	nt	5[16.7 µM]	5	nt	nt
COc1ccccc1Nc1nc(NCCO)nc(N2CCCC2)n1	6	-1	nt	+	-6	0
O=C(NNC(=O)c1cc(Cl)ccc1O)c1ccc(NS(=O)(=O)c2cccs2)cc1	-119	-1	14	16	119*	3
O=C(Nc1nnc(-c2ccc(F)cc2)o1)c1ccc(S(=O)(=O)N2CCOCC2)cc1	31	-2	-4	2	-31	-1
COc1cc(C(=O)Nc2ccc(N3CCN(C(=O)c4ccc(C)cc4)CC3)cc2)cc(OC)c1OC	nt	-1	nt	3	76*	nt
Cc1ccc2nc(-c3ccc(NC(=O)CSc4nc(N)cc(=O)[nH]4)cc3)sc2c1	-11	0	-1	-3	11	54*
COc1ccc(S(=O)(=O)Nc2ccc3c(c2)C(=O)N([C@@H](C)CO)C[C@@H](C)[C@@H](CN(C)C(=O)Nc2ccc4c(c2)OCO4)OCCCC[C@H](C)O3)cc1	nt	nt	5[16.7 µM]	-2	nt	nt
CC[C@]12c3[nH]c4cc(CCC(=O)N(C)C)ccc4c3CCN1C(=O)[C@@H](CC(=O)NCCCN(C)C)C[C@@H]2C(=O)N1CCN(C(=O)C2CC2)CC1	5	0	1	-4	-5	-1
CCCC(=O)NC(NC(=S)Nc1ccc(S(N)(=O)=O)cc1)C(Cl)(Cl)Cl (stereo not drawn)	36	-2	nt	28*	-36	5
O=C(NCCc1cccc(F)c1)C1CCC(=O)N(C2CCCCCC2)C1 (stereo not drawn)	-17	-1	-4	1	17	nt
C[C@H](CO)N1C[C@H](C)[C@H](CN(C)Cc2ccc(Cl)c(Cl)c2)Oc2c(NS(C)(=O)=O)cccc2C1=O	nt	nt	13[16.7 µM]	4	nt	nt
COc1ccc(/C=N/Nc2nc(Nc3ccccc3)nc(N3CCCCC3)n2)c(OC)c1	-89	-1	nt	1	89*	-2
CCOc1cc(CNCC(O)c2ccccc2)cc(Cl)c1OC (stereo not drawn)	-5	-2	-19	nt	5	-1
Cc1nc(N2CCCCC2C)c2c(C)c(C(=O)Nc3cccc(C(F)(F)F)c3)sc2n1 (stereo not drawn)	-74	-2	nt	4	74*	-3
CC(C)c1cccc(O)c(=O)c1	12	0	-4	-25	-12	-3
CCC(=O)Nc1ccc(Cl)c(NC(=O)c2ccccc2OC)c1	-6	-3	nt	nt	6	-2
